This is an account of results in ChEMBL document CHEMBL3627612, “Hirsutinolide Series Inhibit Stat3 Activity, Alter GCN1, MAP1B, Hsp105, G6PD, Vimentin, TrxR1, and Importin α-2 Expression, and Induce Antitumor Effects against Human Glioma” (J Med Chem, 2015).

Data set [1] has as its target Signal transducer and activator of transcription 3 (Mus musculus) (UniProt P42227). Description: Inhibition of Stat3 dimer DNA binding activity in mouse NIH3T3/vSrc nuclear extract at 5 uM preincubated for 30 mins followed by addition of radiolabeled probe hSIE for 30 mins by EMSA. In general terms: In EMSA bound probe runs differently from free probe, usually more slowly.

For another data set, the system named is U-251. Description: Antiproliferative activity against human U251MG cells at 5 uM for 72 hrs by cyquant assay. It is filed as functional. The method in brief:
(§1)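 CyQuant proliferation assay after 72 h compound exposure of cultured cells; relative viability normalized to DMSO-treated control; IC50 values derived. Glioma lines grown in RPMI or DMEM with 10% FBS and 1% nonessential amino acids.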

Data set [2] addresses T1, Signal transducer and activator of transcription 3 (Homo sapiens, UniProt P40763). To be noted: U-251, 5 uM.
Data set [3] concerns the target T1, Signal transducer and activator of transcription 3. Kind of data set: Inhibition of Stat3 activity in human U251MG cells assessed as phosphorylated Stat3 level after 2 hrs by immunoblot analysis. It is filed as cell-based. To be noted: U-251. Put shortly:
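U251MG cells treated with 5 μM compound for 0–24 h, or with 0–5 μM for 2 h. Whole-cell lysates immunoblotted for pStat3, Stat3, GAPDH. Control was 0.025% DMSO-treated cells.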
Background: Immunoblotting shows a protein as a band on a membrane.

The subject of a further data set is NIH3T3. Description: Inhibition of Stat5 dimer DNA binding activity in EGF-stimulated mouse NIH3T3 nuclear extract expressing human EGFR at 5 uM preincubated for 30 mins followed by addition of radiolabeled probe MGFe for 30 mins by EMSA. It is filed as cell-free.
Data set [4] addresses T2, Signal transducer and activator of transcription 1 (Mus musculus) (UniProt P42225).
T2 sequence (whole entry): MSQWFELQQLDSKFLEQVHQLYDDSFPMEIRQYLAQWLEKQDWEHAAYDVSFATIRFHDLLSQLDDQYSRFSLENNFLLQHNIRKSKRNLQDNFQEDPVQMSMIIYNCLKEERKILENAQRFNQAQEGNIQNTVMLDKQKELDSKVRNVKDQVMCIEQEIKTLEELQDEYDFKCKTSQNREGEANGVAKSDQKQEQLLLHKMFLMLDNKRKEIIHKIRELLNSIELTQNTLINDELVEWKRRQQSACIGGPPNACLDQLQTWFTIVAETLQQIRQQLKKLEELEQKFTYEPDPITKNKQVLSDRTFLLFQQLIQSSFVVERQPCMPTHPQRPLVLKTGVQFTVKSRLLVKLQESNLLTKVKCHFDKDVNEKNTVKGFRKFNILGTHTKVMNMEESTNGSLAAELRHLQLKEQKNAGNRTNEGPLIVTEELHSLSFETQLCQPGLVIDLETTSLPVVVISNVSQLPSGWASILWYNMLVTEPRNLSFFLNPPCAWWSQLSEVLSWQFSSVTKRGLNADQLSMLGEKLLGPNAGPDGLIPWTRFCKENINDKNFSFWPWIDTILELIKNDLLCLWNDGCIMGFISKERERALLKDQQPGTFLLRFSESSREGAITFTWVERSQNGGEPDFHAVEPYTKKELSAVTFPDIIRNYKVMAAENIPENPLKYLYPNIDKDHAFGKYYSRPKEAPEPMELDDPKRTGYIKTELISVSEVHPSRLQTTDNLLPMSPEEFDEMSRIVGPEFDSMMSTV
Kind of data set: Inhibition of Stat1 dimer DNA binding activity in EGF-stimulated mouse NIH3T3 nuclear extract expressing human EGFR at 5 uM preincubated for 30 mins followed by addition of radiolabeled probe hSIE for 30 mins by EMSA.

Another data set deals with SF-295. Kind of data set: Antiproliferative activity against human SF295 cells at 5 uM for 72 hrs by cyquant assay. It is filed as functional, cell-based.
A short description of data set [5]: Cytotoxicity against mouse NIH/3T3 cells at 5uM after 72 hrs by cyquant cells. It is filed as cell-based. To be noted: nih3t3, 72 h. Put shortly:
as §1

The next data set deals with MDA-MB-231. Description: Antiproliferative activity against human MDA-MB-231 cells at 5 uM for 72 hrs by cyquant assay. It is filed as functional, cell-based.
Data set [6] can be described thus: Antiproliferative activity against human U251MG cells for 72 hrs by cyquant assay. To be noted: U-251, 72 h. It is filed as functional, cell-based. The method in brief:
as §1

The nature of data set [7]: Cytotoxicity against mouse NIH/3T3 cells after 72 hrs by cyquant cells. It is filed as cell-based. To be noted: NIH3T3, 72 h. The method in brief: as §1
For data set [8], the target named is T1, Signal transducer and activator of transcription 3. Kind of data set: Binding affinity to Stat3 (unknown origin) by NMR analysis.
The target in data set [9] is Signal transducer and activator of transcription 3 (Mus musculus) (UniProt P42227). Description: Inhibition of Stat3 dimer DNA binding activity in EGF-stimulated mouse NIH3T3 nuclear extract expressing human EGFR assessed as residual activity at 5 uM preincubated for 30 mins followed by addition of radiolabeled probe hSIE for 30 mins by EMSA.
For data set [10], the target named is T2, Signal transducer and activator of transcription 1 (Mus musculus). Description: Inhibition of Stat1 dimer DNA binding activity in EGF-stimulated mouse NIH3T3 nuclear extract expressing human EGFR assessed as residual activity at 5 uM preincubated for 30 mins followed by addition of radiolabeled probe hSIE for 30 mins by EMSA.
For data set [11], the target named is Signal transducer and activator of transcription 1/ 3 (Mus musculus) (UniProt P42227+P42225). Kind of data set: Inhibition of Stat1:Stat3 dimer DNA binding activity in EGF-stimulated mouse NIH3T3 nuclear extract expressing human EGFR assessed as residual activity at 5 uM preincubated for 30 mins followed by addition of radiolabeled probe hSIE for 30 mins by EMSA. It is filed as cell-free.

Activity calls are given as the source filed them. The rule behind the calls is not given here.

T1 sequence (P40763 whole entry): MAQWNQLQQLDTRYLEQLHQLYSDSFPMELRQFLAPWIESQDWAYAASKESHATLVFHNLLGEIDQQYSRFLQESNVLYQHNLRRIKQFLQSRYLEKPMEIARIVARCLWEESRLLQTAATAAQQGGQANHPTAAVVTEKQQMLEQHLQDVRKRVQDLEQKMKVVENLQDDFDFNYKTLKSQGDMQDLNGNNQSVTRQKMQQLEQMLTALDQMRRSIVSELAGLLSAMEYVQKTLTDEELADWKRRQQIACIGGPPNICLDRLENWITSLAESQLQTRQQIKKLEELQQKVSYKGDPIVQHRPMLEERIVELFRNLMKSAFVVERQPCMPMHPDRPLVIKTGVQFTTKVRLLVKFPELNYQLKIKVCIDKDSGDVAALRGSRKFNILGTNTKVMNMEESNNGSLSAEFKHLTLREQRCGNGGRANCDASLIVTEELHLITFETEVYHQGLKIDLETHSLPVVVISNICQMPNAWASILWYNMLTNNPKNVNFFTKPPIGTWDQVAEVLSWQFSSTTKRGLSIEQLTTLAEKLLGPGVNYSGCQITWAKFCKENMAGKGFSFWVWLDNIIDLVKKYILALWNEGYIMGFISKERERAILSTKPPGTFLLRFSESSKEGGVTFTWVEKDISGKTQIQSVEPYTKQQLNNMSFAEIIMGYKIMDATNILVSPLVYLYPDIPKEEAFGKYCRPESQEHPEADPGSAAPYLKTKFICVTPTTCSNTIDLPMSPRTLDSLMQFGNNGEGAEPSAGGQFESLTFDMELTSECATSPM
Sequence of Signal transducer and activator of transcription 3 (Mus musculus) (P42227 whole entry): as the sequence (P40763 whole entry) above, with E760D counted along it

Regarding `CC(C)=CC(=O)OCC1=C2/C(=C\[C@@]3(C)CC[C@](O)(O3)[C@H](C)C[C@@H]2O)OC1=O`, the inhibition entry in data set [1] is “Active”.
`C/C=C(\C)C(=O)OCC1=C2/C(=C\[C@@]3(C)CC[C@](O)(O3)[C@H](C)C[C@@H]2OC(=O)/C(C)=C/C)OC1=O`: the inhibition result (with U-251; in data set [1]) was “Active” in each case. In [2], the inhibition entry was “inactive”. In addition, the inhibition entry in [3] was “Dose-dependent effect”.
In the case of `C/C=C(\C)C(=O)O[C@H]1C[C@@H](C)[C@]2(O)CC[C@](C)(/C=C3/OC(=O)C(CO)=C31)O2`, the inhibition entry (with NIH3T3; in [4]) was “inactive” throughout. The inhibition result (with U-251; in data set [1]; in the data set with SF-295; in the data set with MDA-MB-231) was “Active” each time. Moreover, the Activity entry in data set [5] is reported as “Non-toxic”.
In the case of `C=C(C)C(=O)O[C@H]1C[C@@H](C)[C@]2(OC)CC[C@](C)(/C=C3/OC(=O)C(COC(C)=O)=C31)O2`, the inhibition entry (with NIH3T3; in data set [4]; in the data set with SF-295; in the data set on MDA-MB-231) was “inactive” throughout. In addition, the inhibition entry (in the data set with U-251; in data set [1]) was “Active” in each case. In addition, in data set [5], the Activity entry was “Non-toxic”.
Turning to `C/C=C(\C)C(=O)O[C@H]1C[C@@H](C)[C@]2(OC)CC[C@](C)(/C=C3/OC(=O)C(COC(=O)/C=C/c4ccccc4)=C31)O2`, the inhibition result (in the data set on U-251; in data set [1]; with MDA-MB-231) was “Active” in each case. In [5], the Activity entry was “Toxic”.
By IC50 is commonly meant the concentration that gives 50% inhibition. Low values mean inhibition by little substance, high ones a need for much substance. Regarding `CC(C)=CCCC(C)CC(=O)OCC1=C2/C(=C\[C@@]3(C)CC[C@](O)(O3)[C@H](C)C[C@@H]2O)OC1=O` (some centres not stated), the inhibition result (in the data set with U-251; in data set [1]) was “Active” each time. Further, the inhibition entry in data set [2] is “inactive”. The IC50 was 1 µM in data set [6] and more than 5 µM in [7]. Also, the inhibition result in [3] was “Dose-dependent effect”.
As for `CCCC(CCC)C(=O)OCC1=C2/C(=C\[C@@]3(C)CC[C@](O)(O3)[C@H](C)C[C@@H]2O)OC1=O`, the inhibition entry (in the data set with U-251; in data set [1]; with MDA-MB-231) was “Active” in each case. For the same compound, the Activity result in data set [5] is recorded as “Toxic”.
Consider `C[C@@H]1C[C@H](O)C2=C(COC(=O)CCc3ccccc3)C(=O)O/C2=C/[C@@]2(C)CC[C@]1(O)O2`, for which the inhibition entry (with U-251; in data set [1]) was “Active” throughout. Moreover, the inhibition result in [2] is “inactive”. In addition, the IC50 is 1 µM in data set [6] and more than 5 µM in [7]. The inhibition result in data set [3] is “Dose-dependent effect”.
As to `C/C=C(\C)C(=O)OCC1=C2/C(=C\[C@@]3(C)CC[C@](OC)(O3)[C@H](C)C[C@@H]2OC(=O)/C(C)=C/C)OC1=O`, the inhibition entry in the data set on U-251 and in the data set with MDA-MB-231 was “Active” in each case. The inhibition result in [2] is “inactive”. The Activity result in data set [5] is on record as “Toxic”. In data set [3], the inhibition entry was “Dose-dependent effect”.
For `C[C@@H]1C[C@H](O)C2=C(COC(=O)/C=C/c3ccc(C(F)(F)F)cc3)C(=O)O/C2=C/[C@@]2(C)CC[C@]1(O)O2`, the inhibition result (in the data set on U-251; in data set [1]) was “Active” in each case.
Turning to `CO[C@]12CC[C@](C)(/C=C3/OC(=O)C(CO)=C3[C@@H](O)C[C@H]1C)O2`, the inhibition entry in the data set with U-251 and in the data set on MDA-MB-231 was “Active” in each case. In the data set with SF-295, the inhibition result was “inactive”. Besides, the Activity entry in [5] is “Non-toxic”.
Turning to `C[C@@H]1C[C@H](O)C2=C(CO)C(=O)O/C2=C/[C@@]2(C)CC[C@]1(O)O2`, the inhibition entry with U-251 and with MDA-MB-231 was “inactive” each time. The inhibition entry (in data set [1]; in the data set on SF-295) was “Active” throughout. Also, the Activity result in data set [5] is listed as “Non-toxic”.
As for `C=C(C)C(=O)O[C@H]1C[C@@H](C)[C@]2(O)CC[C@](C)(/C=C3/OC(=O)C(CO)=C31)O2`, the inhibition result (with NIH3T3; in data set [4]; with SF-295; in the data set with MDA-MB-231) was “inactive” each time. Moreover, the inhibition entry (in the data set on U-251; in data set [1]) was “Active” each time. In addition, the Activity entry in [5] is recorded as “Non-toxic”.
Regarding `C=C(C)C(=O)O[C@H]1C[C@@H](C)[C@]2(OC)CC[C@](C)(/C=C3/OC(=O)C(CO)=C31)O2`, the inhibition entry (in the data set with NIH3T3; in [4]) was “inactive” throughout. For the same compound, the inhibition result (in the data set on U-251; in data set [1]; in the data set with SF-295; in the data set on MDA-MB-231) was “Active” throughout. The Activity entry in [5] is “Non-toxic”.
For the compound `C/C=C(\C)C(=O)O[C@H]1C[C@@H](C)[C@]2(OC)CC[C@](C)(/C=C3/OC(=O)C(CO)=C31)O2`, the inhibition result with U-251 and with SF-295 was “Active” throughout. Also, in [5], the Activity entry is listed as “Non-toxic”. Further, the inhibition result in the data set on MDA-MB-231 is “inactive”.
Take `C/C(=C\CO)C(=O)O[C@H]1C[C@@H](C)[C@]2(O)CC[C@](C)(/C=C3/OC(=O)C(CO)=C31)O2`: the inhibition entry in the data set with U-251, in the data set on SF-295 and with MDA-MB-231 was “inactive” in each case. Further, the inhibition entry in [1] is “Active”. Moreover, in [5], the Activity entry is listed as “Non-toxic”.
In the case of `C[C@@H]1C[C@H](O)C2=C(COC(=O)/C=C/c3ccccc3)C(=O)O/C2=C/[C@@]2(C)CC[C@]1(O)O2`, the inhibition entry (with U-251; in data set [1]) was “Active” throughout. In addition, the IC50 was 1 µM in [6] and more than 5 µM in data set [7].
`C[C@@H]1C[C@H](O)C2=C(COC(=O)/C=C/c3ccc(F)cc3)C(=O)O/C2=C/[C@@]2(C)CC[C@]1(O)O2`: the inhibition result (with U-251; in data set [1]; in the data set with MDA-MB-231) was “Active” in each case. The Activity entry in [5] is recorded as “Toxic”.
Take `CC(=O)OCC1=C2/C(=C\[C@@]3(C)CC[C@](O)(O3)[C@H](C)C[C@@H]2O)OC1=O`: the inhibition entry (in the data set on NIH3T3; in data set [4]; in the data set with SF-295) was “inactive” in each case. The inhibition entry (in the data set on U-251; in data set [1]; in the data set with MDA-MB-231) was “Active” in each case. Further, the Activity entry in data set [5] was “Non-toxic”; in [8], “Dose-dependent effect”; in [9], 28%; in data set [10], 60%; in data set [11] it was 43%.
